A short description of assay [1]: Inhibition of mouse recombinant alexa fluor 488-labeled PrPC expressed in Escherichia coli BL21(DE3) RIL assessed as inhibition of association with PrPSc measured for 10 secs by SIFT-based confocal microscopy. As to conditions: for pEC50: read-out: EC50. In outline:
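SIFT assay: Alexa-488-labelled mouse rPrP and Alexa-647-labelled L42 antibody (each about 2–6 nM) were mixed with diluted human PrPSc and compound in 20 mM potassium phosphate pH 6 with 0.1% Nonidet P40. Dilution series 0.1–100 µM. Read by dual-colour confocal FIDA as 2D intensity histograms, with cut-offs set from controls. EC50 is half-maximal inhibition of rPrP binding to PrPSc.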

The test system of assay [2] is ScN2a. Description: Antiprion activity in mouse ScN2a cells assessed as reduction in PrPSc level at 20 uM after 3 days by dot blot assay relative to control. It is filed as cell-based. More on the design: scale not given: the % may be the effect or the level left. In outline:
(§1)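 Compound was added at a final 20.0 or 2.0 µM, then incubated 3 days (ScN2a at 37 °C, SMB at 35 °C). Lysates were dot-blotted to PVDF, treated with proteinase K (25 µg/ml, 90 min, 37 °C) and denatured with guanidinium thiocyanate. PrPres was probed with rabbit 1023 antiserum and detected by ECL. Signal is relative to untreated control (100%), from three independent experiments.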

Assay [3] deals with ScN2a. Description: Antiprion activity in mouse ScN2a cells assessed as reduction in PrPSc level at 2 uM after 3 days by dot blot assay relative to control. It is filed as cell-based. Set-up: scale not given: the % may be the effect or the level left. The method in brief: as §1
For assay [4], the system named is SMB. Description: Antiprion activity in mouse SMB cells assessed as reduction in PrPSc level at 20 uM after 3 days by dot blot assay relative to control. Type of assay: cell-based. Set-up: scale not given: the % may be the effect or the level left. In outline:
as §1

Assay [5] has as its system SMB. Description: Antiprion activity in mouse SMB cells assessed as reduction in PrPSc level at 2 uM after 3 days by dot blot assay relative to control. It is filed as cell-based. More on the design: scale not given: the % may be the effect or the level left. The method in brief:
as §1

Assay [6] is described as follows: Antiprion activity in mouse ScN2a cells assessed as reduction in PrPSc level after 3 days by dot blot assay relative to control. Type of assay: cell-based. The conditions noted are these: 72 h.
The nature of assay [7]: Antiprion activity in mouse SMB cells assessed as reduction in PrPSc level after 3 days by dot blot assay relative to control. Type of assay: cell-based. As to conditions: 72 h.

This is an account of results in ChEMBL document CHEMBL2062371, “Synthesis of benzamide derivatives and their evaluation as antiprion agents” (Bioorg Med Chem, 2012).

pEC50: −log10 of the molar value.

What is called pEC50 is the EC50 on a negative log10 scale, so that one unit is a factor of ten.

Take `CCCCNC(=O)c1cc(NC(=O)CN2CCCC2)ccc1Oc1ccc(C(C)C)cc1`: the pEC50 in assay [1] was 4.74; in assay [6] it was 5.68; in assay [7], 4.79. Besides, the Activity in the assay on ScN2a [2] is 20%; in the assay on ScN2a [3], 32%; in the assay with SMB [4], 48%; in the assay with SMB [5] it was 73%.
Consider `CCCCNC(=O)c1cc(NC(=O)CN2CCCC2)ccc1Oc1ccc(F)cc1`, for which the pEC50 in assay [1] is 3.70; in assay [6], 5.33; in assay [7], under 3.00. Also, the Activity in the assay on ScN2a [2] amounted to 39%; with ScN2a [3] it was 45%; with SMB [4], 92%; with SMB [5], 57%.
On to `CCCCNC(=O)c1cc(NC(=O)CN2CCCCC2)ccc1Oc1ccc(OC)cc1`, for which the pEC50 in assay [1] is 3.82; in assay [6], 5.45; in assay [7] it was under 3.00. The Activity with ScN2a [2] worked out at 28%; in the assay on ScN2a [3], 49%; with SMB [4], 82%; in the assay on SMB [5], 83%.
As for `CCCCNC(=O)c1cc(NC(=O)CN2CCCC2)ccc1Oc1ccc(Cl)cc1`, the pEC50 in assay [1] is 4.26; in assay [6] it was 5.77; in assay [7] it was 4.91. Further, the Activity turned out to be 16% in the assay with ScN2a [2], 25% with ScN2a [3], 46% in the assay with SMB [4] and 68% in the assay on SMB [5].
`CCCCNC(=O)c1cc(NC(=O)CN2CCCC2)ccc1OC12CC3CC(CC(C3)C1)C2`: the negative logarithm of the EC50 (pEC50) was 4.10 in assay [1], 5.70 in assay [6] and 4.91 in assay [7]. Further, the Activity is 16% in the assay with ScN2a [2], 34% in the assay with ScN2a [3], 42% with SMB [4] and 77% in the assay on SMB [5].
For the compound `CCCCNC(=O)c1cc(NC(=O)CN2CCCCC2)ccc1OC(C)C`, the EC50 result in assay [1] is reported as “Not Active”. In addition, the Activity with ScN2a [2] was found to be 29%; in the assay on ScN2a [3], 78%; with SMB [4] it was 72%; with SMB [5] it was 58%. In addition, the pEC50 in assay [6] is 5.16; in assay [7], 3.79.
In the case of `CCCCNC(=O)c1cc(NC(=O)CN2CCCCC2)ccc1OC12CC3CC(CC(C3)C1)C2`, the figures for the pEC50 in assay [1], in assay [6] and in assay [7] were 4.30, 5.78 and 5.28, respectively. The Activity was 12% in the assay on ScN2a [2], 27% in the assay on ScN2a [3], 36% in the assay with SMB [4] and 54% with SMB [5].
On to `CCCCNC(=O)c1cc(NC(=O)CN2CCCC2)ccc1Oc1ccc(OC)cc1`, for which the figures for the negative-log EC50 (pEC50) in assay [1], in assay [6] and in assay [7] were 3.70, 5.53 and 3.06, respectively. In addition, the Activity with ScN2a [2] stood at 31%; in the assay with ScN2a [3], 36%; with SMB [4] it was 75%; with SMB [5], 74%.
With `CCCCNC(=O)c1cc(NC(=O)CN2CCCC2)ccc1Oc1ccc(OCCCC)cc1`, the pEC50 in assay [1] is 4.52; in assay [6], 5.53; in assay [7], 4.27. For the same compound, the Activity with ScN2a [2] was 19%; in the assay with ScN2a [3] it was 52%; in the assay with SMB [4] it was 58%; in the assay with SMB [5] it was 82%.
For `CCCCNC(=O)c1cc(NC(=O)CN2CCCCC2)ccc1Oc1ccc(C)cc1`, the negative logarithm of the EC50 (pEC50) in assay [1] is 4.40; in assay [6], 5.59; in assay [7] it was under 3.00. Moreover, the Activity in the assay on ScN2a [2] stood at 26%; in the assay with ScN2a [3], 36%; in the assay with SMB [4], 86%; with SMB [5], 86%.
In the case of `CCCCNC(=O)c1cc(NC(=O)CN2CCCCC2)ccc1Oc1ccccc1C(F)(F)F`, the pEC50 in assay [1] is 4.15; in assay [6] it was 5.69; in assay [7] it was 4.51. The Activity in the assay on ScN2a [2] is 12%; in the assay on ScN2a [3] it was 39%; with SMB [4] it was 55%; in the assay with SMB [5] it was 75%.
Consider `CCCCNC(=O)c1cc(NC(=O)CN2CCCCC2)ccc1Oc1ccc(F)cc1`, for which the pEC50 in assay [1] was 4.15; in assay [6], 5.53; in assay [7] it was under 3.00. The Activity in the assay with ScN2a [2] stood at 32%; with ScN2a [3] it was 35%; with SMB [4], 81%; in the assay on SMB [5] it was 61%.
Take `CCCCNC(=O)c1cc(NC(=O)CN2CCCC2)ccc1OC1CCCCC1`: the negative-log EC50 (pEC50) in assay [1] is 3.70; in assay [6], 5.50; in assay [7], 5.11. For the same compound, the Activity in the assay with ScN2a [2] worked out at 32%; in the assay with ScN2a [3] it was 38%; with SMB [4], 38%; in the assay with SMB [5], 67%.
Turning to `CCCCNC(=O)c1cc(NC(=O)CN2CCCC2)ccc1OC(C)C`, in assay [1], the EC50 entry is given as “Not Active”. The Activity in the assay on ScN2a [2] turned out to be 24%; in the assay with ScN2a [3], 42%; in the assay with SMB [4], 48%; in the assay on SMB [5], 59%. Also, the pEC50 in assay [6] was 5.56; in assay [7], 4.97.
As for `CCCCNC(=O)c1cc(NC(=O)CN2CCCC2)ccc1Oc1ccc(C(F)(F)F)cc1`, the pEC50 in assay [1] was 4.40; in assay [6] it was 5.79; in assay [7], 5.24. In addition, the Activity is 12% with ScN2a [2], 26% in the assay on ScN2a [3], 41% in the assay on SMB [4] and 50% in the assay with SMB [5].
Regarding `CCCCNC(=O)c1cc(NC(=O)CN2CCCCC2)ccc1Oc1ccc(C(F)(F)F)cc1`, the pEC50 in assay [1] was 4.15; in assay [6] it was 5.68; in assay [7], 4.52. Moreover, the Activity in the assay with ScN2a [2] amounted to 17%; in the assay with ScN2a [3], 35%; in the assay on SMB [4], 53%; in the assay with SMB [5], 80%.
As for `CCCCNC(=O)c1cc(NC(=O)CN2CCCCC2)ccc1Oc1ccc(OCCCC)cc1`, the pEC50 was 4.30 in assay [1], 5.43 in assay [6] and 4.61 in assay [7]. In addition, the Activity with ScN2a [2] came out at 21%; in the assay on ScN2a [3], 61%; in the assay on SMB [4], 52%; in the assay on SMB [5], 76%.
`CCCCNC(=O)c1cc(NC(=O)CN2CCCC2)ccc1Oc1ccccc1`: the pEC50 in assay [1] was 3.70; in assay [6], 5.26; in assay [7] it was under 3.00. Further, the Activity is 41% in the assay with ScN2a [2], 48% in the assay on ScN2a [3], 82% in the assay on SMB [4] and 92% in the assay on SMB [5].
`CCCCNC(=O)c1cc(NC(=O)CN2CCCCC2)ccc1Oc1ccc(C(C)C)cc1`: the pEC50 in assay [1] is 4.82; in assay [6], 5.65; in assay [7] it was 4.86. In addition, the Activity turned out to be 13% with ScN2a [2], 43% in the assay on ScN2a [3], 46% with SMB [4] and 72% with SMB [5].
Turning to `CCCCNC(=O)c1cc(NC(=O)CN2CCCC2)ccc1Oc1ccc(C)cc1`, the pEC50 in assay [1] is 4.15; in assay [6], 5.74; in assay [7], 4.72. The Activity in the assay on ScN2a [2] was found to be 13%; in the assay with ScN2a [3], 32%; in the assay on SMB [4], 55%; in the assay with SMB [5], 61%.
With `CCCCNC(=O)c1cc(NC(=O)CN2CCCCC2)ccc1OC1CCCCC1`, the values for the pEC50 in assay [1], in assay [6] and in assay [7] were 4.10, 5.62 and 3.97, respectively. Also, the Activity is 22% with ScN2a [2], 37% with ScN2a [3], 65% with SMB [4] and 76% in the assay with SMB [5].
`CCCCNC(=O)c1cc(NC(=O)CN2CCCCC2)ccc1Oc1ccccc1`: the pEC50 in assay [1] is 3.70; in assay [6], 5.41; in assay [7], 3.30. Further, the Activity with ScN2a [2] is 30%; in the assay with ScN2a [3] it was 50%; in the assay on SMB [4], 75%; with SMB [5] it was 65%.
Take `C#CCOc1ccc(NC(=O)CN2CCCCC2)cc1C(=O)NCCCC`: in assay [1], the EC50 result is “Not Active”. The Activity in the assay on ScN2a [2] turned out to be 37%; with ScN2a [3], 76%; in the assay with SMB [4], 66%; with SMB [5], 70%. For the same compound, the results for the pEC50 in assay [6] and in assay [7] were 5.03 and 4.01, respectively.
In the case of `C#CCOc1ccc(NC(=O)CN2CCCC2)cc1C(=O)NCCCC`, the EC50 entry in assay [1] is given as “Not Active”. The Activity in the assay with ScN2a [2] was found to be 32%; in the assay on ScN2a [3] it was 43%; in the assay with SMB [4], 65%; in the assay on SMB [5], 74%. Besides, the negative logarithm of the EC50 (pEC50) in assay [6] was 5.45; in assay [7], 4.00.
As for `CCCCNC(=O)c1cc(NC(=O)CN2CCCC2)ccc1Oc1ccccc1C(F)(F)F`, the negative logarithm of the EC50 (pEC50) was 4.60 in assay [1], 5.85 in assay [6] and 4.78 in assay [7]. Further, the Activity in the assay on ScN2a [2] came out at 15%; in the assay on ScN2a [3], 16%; with SMB [4], 54%; in the assay with SMB [5] it was 61%.
Turning to `CCCCNC(=O)c1cc(NC(=O)CN2CCCCC2)ccc1Oc1ccc(Cl)cc1`, the pEC50 in assay [1] was 4.70; in assay [6], 5.65; in assay [7], 4.82. Further, the Activity was determined as 21% in the assay on ScN2a [2], 35% in the assay with ScN2a [3], 49% with SMB [4] and 68% with SMB [5].
